Results from different studies.
Target: Cyclin-dependent kinase-like 1 (CDKL1, Homo sapiens, UniProt Q00532)

O=C(c1ccc(Nc2ncc(Cl)c(-c3cc4ccccc4s3)n2)cc1)N1CCC(N2CCCC2)CC1
remaining binding (binding, competition with immobilised ligand; 1 µM): 51%

CCN1CCN(Cc2ccc(C(=O)Nc3ccc(C)c(Oc4ccc5c(c4)CC(=O)N5)c3)cc2C(F)(F)F)CC1
remaining binding (binding, competition with immobilised ligand; 1 µM): 100%

CNCc1ccccc1-c1csc([C@@H](C)Nc2nc(C)nc3cc(OC)c(OC)cc23)c1
remaining binding (cell-free assay, competition with immobilised ligand; 1 µM): 93%

C[C@H]1CCN(c2nccc(-c3cnn4ncccc34)n2)C1
remaining binding (binding; 1 µM): 62%

c1cncc(-c2cccc(Nc3nccc(NC4CCCCC4)n3)c2)c1
remaining binding (binding, competition with immobilised ligand; 10 µM): 70%

Cc1cc(-n2nc(Cc3cc(F)cc(C(F)(F)F)c3)nc2C)ccc1C(N)=O
remaining binding (cell-free assay, competition with immobilised ligand; 1 µM): 71%

CN(C)c1nccc(-c2cnn3ncccc23)n1
remaining binding (binding; 1 µM): 89%

CCS(=O)(=O)c1cc2cc(C[C@](O)(CC(C)(C)c3ccc(F)cc3C(N)=O)C(F)(F)F)[nH]c2cn1
remaining binding (cell-free assay, competition with immobilised ligand; 1 µM): 81%

COc1cnc(Nc2cccc(S(N)(=O)=O)c2)nc1N1CCN(c2ccccc2)CC1
remaining binding (binding, competition with immobilised ligand; 1 µM): 86%

COc1ncc2cc3ccccc3nc2c1C#N
remaining binding (binding, competition with immobilised ligand; 5 µM): 100%

C[C@@H](c1cccc(C#N)c1)n1cc(Cl)cc(C(N)=O)c1=N
remaining binding (binding, competition with immobilised ligand; 1 µM): 100%

COc1cnc(Nc2cccc(S(N)(=O)=O)c2)nc1N1CCN(c2ccccc2)C(=O)C1
remaining binding (binding, competition with immobilised ligand; 1 µM): 92%

Cc1nccc(COC(=O)N2C[C@@H]3[C@@H](CNC(=O)c4ccc5[nH]nnc5c4)[C@@H]3C2)n1
remaining binding (cell-free assay, competition with immobilised ligand; 1 µM): 81%

O=C(NCCCN1CCOCC1)c1ccc(Nc2nccc(-c3cc4ccccc4s3)n2)cc1
remaining binding (binding, competition with immobilised ligand; 1 µM): 54%

Cc1nc(N2CC[C@@H](O)C2)ncc1-c1cc(C(F)(F)F)cc2[nH]ncc12
remaining binding (binding, competition with immobilised ligand; 1 µM): 77%

CN(C)c1ncc(F)c(-c2cnn3ncccc23)n1
remaining binding (binding; 1 µM): 100%

O=C(Nc1c[nH]nc1C(=O)NC1CCNCC1)c1cc(F)cc(F)c1
remaining binding (binding, competition with immobilised ligand; 1 µM): 95%

COc1ccnn2ncc(-c3ccnc(N(C)C)n3)c12
remaining binding (binding; 1 µM): 87%

C=CC(=O)N1CCC(C(=O)NCC(=O)N2CCN(c3nc(-c4cnc(N)nc4C(F)F)nc(N4CCOCC4)n3)CC2)CC1
remaining binding (binding, competition with immobilised ligand; 1 µM): 90%

CN(CCCC(F)(F)F)c1nccc(-c2cnn3ncccc23)n1
remaining binding (binding; 1 µM): 83%

O=C(NCCCN1CCOCC1)c1ccc(Nc2ncc(Cl)c(-c3ccc(Cl)s3)n2)cc1
remaining binding (binding, competition with immobilised ligand; 1 µM): 36%
